Data from ChEMBL document CHEMBL3272219, “Chemistry and antibacterial activity of nitrobenzofurans” (J Med Chem, 1976).
≈ marks a conversion by molar mass, not a printed value. Calls of active or inactive are those of the source. No cut-off for these calls is given here.

Tests used:
[1] = Stability of the compound in aqueous solution; assay type: physicochemical; conditions: buffer
Outline: (§1)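 Solvolysis was run at 37 ± 0.5° in Jensen's minimal medium at pH 7.0 with 5% Me2SO final, starting from 0.7–2.0 × 10^-4 M compound. Absorbance was followed at a preselected wavelength. Benzofuran concentration was calculated every half hour from substrate and product extinction coefficients. Data were fitted to a first-order rate law, with a 95% confidence range on the rate constant.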

[2] = Ratio of antibacterial activity against Escherichia coli B cultured in Jensen's minimal media to antibacterial activity against Escherichia coli Br cultured in Penassay broth; assay type: functional
[3] = Half life of the compound in 5% Me2SO-Jensen's minimal media at 0.7 to 2 X 10^-4 M at pH 7 by spectrophotometric analysis; assay type: physicochemical; outline: as §1
[4] = tested on: Escherichia coli; test: Antibacterial activity against Escherichia coli B cultured in Jensen's minimal media assessed as growth inhibition by turbidimetric analysis; assay type: functional, organism-based
Outline: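 E. coli B, grown overnight in Jensen's minimal medium, was subcultured at 37° with shaking to 70% T. 1 ml of culture was added to 8 ml Jensen's broth (pH 7) plus 1 ml compound in 10% Me2SO. Five concentrations (dilution series 1–0.1) and a 1% Me2SO control were run. Turbidity was monitored with agitation. Log A vs time gave % inhibition, and IC50 came from log concentration–probability plots.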

[5] = tested on: Escherichia coli; test: Antibacterial activity against Escherichia coli Br assessed as decrease in viability at 7.7 X 10^-5 M after 2 hrs; assay type: functional, organism-based
[6] = tested on: Klebsiella pneumoniae; test: Antibacterial activity against Klebsiella pneumoniae cultured in Penassay broth assessed as effect on lag time after 9 hrs by turbidimetric analysis; assay type: functional, organism-based
Outline: (§2)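 Cultures in Penassay broth at 37° with compound added from 10% Me2SO and monitored at 660 nm every 20 min for 9 hr after inoculation. For each concentration, the log A660 vs time plot was extrapolated to A = 0.05. Time from inoculation to that point was taken as the lag time, which was then plotted against concentration.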

[7] = Half life of the compound in 10% Me2SO-Jensen's minimal media at 0.7 to 2 X 10^-4 M at pH 6 by spectrophotometric analysis; assay type: physicochemical
[8] = Half life of the compound in 20% Me2SO-Jensen's minimal media at 0.7 to 2 X 10^-4 M at pH 6 by spectrophotometric analysis; assay type: physicochemical
[9] = Half life of the compound in 5% Me2SO-Jensen's minimal media at 0.7 to 2 X 10^-4 M at pH 6 by spectrophotometric analysis; assay type: physicochemical
[10] = tested on: Staphylococcus aureus; test: Antibacterial activity against Staphylococcus aureus after 6 hrs by turbidimetric analysis; assay type: functional
Outline: (§3)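 Overnight Penassay broth culture adjusted to 60% transmittance, diluted 10 ml into 900 ml broth; 4.5 ml inoculum added to 0.5 ml compound in 10% Me2SO. Nine-step dilution series (1 to 0.031), four replicates each, with positive and negative controls. Incubation at 37°, stationary except P. aeruginosa. Turbidity read at 660 nm after 6 hr. MIC taken as the lowest concentration giving >90% T.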

[11] = tested on: Escherichia coli; test: Antibacterial activity against Escherichia coli Br after 6 hrs by turbidimetric analysis; assay type: functional; outline: as §3
[12] = tested on: Escherichia coli; test: Antibacterial activity against Escherichia coli Br cultured in Penassay broth assessed as effect on lag time after 9 hrs by turbidimetric analysis; assay type: functional, organism-based; outline: as §2
[13] = tested on: Escherichia coli; test: Antibacterial activity against Escherichia coli B after 6 hrs by turbidimetric analysis; assay type: functional; outline: as §3
[14] = tested on: Staphylococcus aureus; test: Antibacterial activity against Staphylococcus aureus cultured in Penassay broth assessed as effect on lag time after 9 hrs by turbidimetric analysis; assay type: functional, organism-based; outline: as §2
[15] = tested on: Pseudomonas aeruginosa; test: Antibacterial activity against Pseudomonas aeruginosa after 6 hrs by turbidimetric analysis; assay type: functional; outline: as §3
[16] = tested on: Enterococcus faecalis; test: Antibacterial activity against Streptococcus faecalis after 6 hrs by turbidimetric analysis; assay type: functional; outline: as §3
[17] = tested on: Escherichia coli; test: Antibacterial activity against nitrofuran reductase-deficient Escherichia coli Br 207 after 6 hrs by turbidimetric analysis; assay type: functional; conditions: Br 207, 6 h; outline: as §3
[18] = tested on: Providencia rettgeri; test: Antibacterial activity against Proteus rettgeri after 6 hrs by turbidimetric analysis; assay type: functional; outline: as §3
[19] = Half life of the compound in 40% Me2SO-Jensen's minimal media at 0.7 to 2 X 10^-4 M at pH 6 by spectrophotometric analysis; assay type: physicochemical
[20] = tested on: Klebsiella pneumoniae; test: Antibacterial activity against Klebsiella pneumoniae after 6 hrs by turbidimetric analysis; assay type: functional; outline: as §3
[21] = tested on: Proteus mirabilis; test: Antibacterial activity against Proteus mirabilis after 6 hrs by turbidimetric analysis; assay type: functional; outline: as §3
[22] = tested on: Escherichia coli; test: Antibacterial activity against Escherichia coli Br cultured in Penassay broth assessed as time required for growth suppression at 4.4 X 10^-5 M compound added in early log phase of growth by turbidimetric analysis; assay type: functional
[23] = tested on: Escherichia coli; test: Antibacterial activity against Escherichia coli Br cultured in Penassay broth assessed as time required for growth suppression at 4.4 X 10^-5 M compound added in late log phase of growth by turbidimetric analysis; assay type: functional
[24] = tested on: Escherichia coli; test: Antibacterial activity against Escherichia coli B cultured in Jensen's minimal media assessed as growth inhibition by turbidimetric analysis in presence of vitamin-free casamino acids and tryptophan; assay type: functional, organism-based
Outline: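 Same minimal-medium turbidity assay with E. coli B: a 70% T culture was mixed with compound in Me2SO in Jensen's broth (pH 7) and read with agitation. Vitamin-free casamino acids (1.2 g/l) and tryptophan (200 mg/l) were added to the minimal broth.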

[25] = tested on: Escherichia coli; test: Antibacterial activity against Escherichia coli B cultured in Jensen's minimal media assessed as growth inhibition at < 2 X 10^-5 M by turbidimetric analysis; assay type: functional, organism-based

## Cc1oc2ccc([N+](=O)[O-])cc2c1[N+](=O)[O-]
[1]
  Stability: Unstable
[2]
  Ratio: >10
[3]
  half-life: 0.89 h

## Cc1oc2ccccc2c1[N+](=O)[O-]
[1]
  Stability: Unstable
[2]
  Ratio: >10
[3]
  half-life: 3.34 h

## Cc1oc2c([N+](=O)[O-])cccc2c1C(=O)O
[4]
  growth inhibition (GI): inactive

## Cc1cc2cccc(Br)c2o1
[4]
  growth inhibition (GI): inactive

## Cc1oc2c([N+](=O)[O-])cccc2c1C#N
[4]
  growth inhibition (GI): inactive

## Cc1oc2c(C(N)=O)cccc2c1[N+](=O)[O-]
[1]
  Stability: Unstable
[2]
  Ratio: >10
[3]
  half-life: 1.91 h

## Cc1oc2c([N+](=O)[O-])cccc2c1C(N)=O
[4]
  growth inhibition (GI): inactive

## Cc1oc2c([N+](=O)[O-])cccc2c1[N+](=O)[O-]
[5]
  Activity: inactive
[6]
  Activity: Active
[1]
  Stability: Unstable
[7]
  half-life: 1.95 h
[8]
  half-life: 1.78 h
[9]
  half-life: 2.1 h
[10]
  MIC: 2.5 µg/mL (≈ 11.3 µM)
[11]
  MIC: 1.87 µg/mL (≈ 8.42 µM)
[12]
  Activity: Active
[13]
  MIC: 1.87 µg/mL (≈ 8.42 µM)
[14]
  Activity: Active
[15]
  MIC: > 10 µg/mL
[16]
  MIC: 3.75 µg/mL (≈ 16.9 µM)
[2]
  Ratio: >10
[17]
  MIC: 1.87 µg/mL (≈ 8.42 µM)
[18]
  MIC: 7.5 µg/mL (≈ 33.8 µM)
[19]
  half-life: 1.51 h
[20]
  MIC: 5 µg/mL (≈ 22.5 µM)
[21]
  MIC: 6.25 µg/mL (≈ 28.1 µM)
[22]
  Time: 6 h
[3]
  half-life: 1.37 h
[23]
  Time: 3 h

## Cc1oc2c(Br)cccc2c1[N+](=O)[O-]
[1]
  Stability: Unstable
[2]
  Ratio: >10

## Cc1oc2c([N+](=O)[O-])cccc2c1Br
[4]
  growth inhibition (GI): inactive

## Cc1cc2cccc(N)c2o1
[4]
  growth inhibition (GI): inactive

## NC(=O)N/N=C/c1ccc([N+](=O)[O-])o1 [NITROFURAZONE]
[10]
  MIC: 5 µg/mL (≈ 25.2 µM)
[11]
  MIC: 5 µg/mL (≈ 25.2 µM)
[12]
  Activity: inactive
[13]
  MIC: 5 µg/mL (≈ 25.2 µM)
[15]
  MIC: > 100 µg/mL
[16]
  MIC: 50 µg/mL (≈ 252 µM)
[17]
  MIC: 18.7 µg/mL (≈ 94.4 µM)
[18]
  MIC: > 100 µg/mL
[20]
  MIC: 10 µg/mL (≈ 50.5 µM)
[21]
  MIC: 50 µg/mL (≈ 252 µM)

## Cc1oc2c(NC(=O)C(F)(F)F)cccc2c1[N+](=O)[O-]
[1]
  Stability: Unstable
[24]
  growth inhibition (GI): inactive
[25]
  growth inhibition (GI): inactive
[3]
  half-life: 2.88 h

## Cc1cc2cccc([N+](=O)[O-])c2o1
[4]
  growth inhibition (GI): inactive

## Cc1oc2c(C(F)(F)F)cccc2c1[N+](=O)[O-]
[1]
  Stability: Unstable
[2]
  Ratio: >10
[3]
  half-life: 1.48 h
